TAAR1 antagonist = human TAAR1 antagonism; Q96RJ0; CHO RD-HGA16 TAAR1, Fluo-8 calcium fluorescence, antagonist; inhibition, % at 3 µM; actives 1.5% (n = 360,000);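 active = inhibition above a per-plate cutoff, the mean inhibition of test compounds on that plate plus 3 SD, cut at about 49% in these data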;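 also: 0% = DMSO plus EC80 beta-PEA response and 100% = DMSO alone without agonist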
Target sequence (Q96RJ0 whole entry, looked up): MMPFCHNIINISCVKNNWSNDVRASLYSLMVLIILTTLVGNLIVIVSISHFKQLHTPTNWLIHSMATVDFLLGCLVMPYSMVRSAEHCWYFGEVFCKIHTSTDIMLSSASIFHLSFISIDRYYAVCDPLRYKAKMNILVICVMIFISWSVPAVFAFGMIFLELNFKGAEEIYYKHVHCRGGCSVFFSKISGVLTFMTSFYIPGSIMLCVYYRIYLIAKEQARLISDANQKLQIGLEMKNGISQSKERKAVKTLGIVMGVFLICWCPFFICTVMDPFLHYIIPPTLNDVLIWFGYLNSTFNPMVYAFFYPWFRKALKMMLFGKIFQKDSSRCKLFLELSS
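System: RD-HGA16 CHO cells with stable hTAAR1 and Gα16 | Probe or stimulus: EC80 β-phenethylamine stimulus | Dosing: 3 µM, single point | Times: Dye loading 75 min at 37 °C, then 30 min room temperature | Measured by: Fluo-8 calcium-sensitive fluorescence | Read-out basis: % inhibition of agonist calcium response | Replicates: n of 1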
OX1R antag-1 = antagonists of human orexin 1 receptor (OX1R) | inhibition, % at 6.6 µM | actives 1.8% (n = 330,000) | OX1R-expressing cells, FRET antagonist read-out; in the data active = inhibition mostly above about 38%, no sharp cut-off; inactive = mostly below about 40%;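 also: 0% = agonist challenge alone and 100% = reference antagonist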
CHO parental Ca = counter-screen for OX1R antagonists: effect in parental CHO cells. parental CHO-K1, ATP-induced calcium, Fluo-8 fluorescence. inhibition, % at 5.6 µM. actives 0.63% (n = 330,000). AID 463079;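 active = inhibition above that plate's mean sample inhibition plus 3 SD, cut at about 26% in these data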;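 also: 0% = ATP-challenged DMSO wells and 100% = DMSO wells without ATP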
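Material: Parental CHO cells | Reagent: ATP | Compound dosing: Single nominal dose of 5.6 µM per compound | Detection: Intracellular calcium via Fluo-8 no-wash fluorescent dye | Read-out: % inhibition of ATP-induced calcium mobilization | Benchmarks: Low control ATP plus DMSO, high control DMSO only | Replicates: Singlicate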
OX1R antag-2 = blocks the human orexin 1 receptor. O43613. CHO/OX1R cells, Fluo-8 calcium fluorescence, orexin A. inhibition, % at 5 µM. actives 0.43% (n = 330,000);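 active = inhibition above its plate's threshold, mean inhibition of all tested compounds on the plate plus 3 SD, cut at about 37% in these data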;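 also: 0% = orexin A challenge wells and 100% = SB-334867-A antagonist wells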
TAAR1 ag = agonists of human TAAR1 | Q96RJ0 | CHO RD-HGA16 TAAR1, Fluo-8 calcium fluorescence; vehicle wells 0%, saturating PEA agonist 100% | activation, % at 3 µM | actives 0.99% (n = 360,000) | AID 624467;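 active = activation above the mean activation of all test compounds in the run plus 3 SD, cut at about 38% in these data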
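System: CHO-derived RD-HGA16 cells with stable Gα16 and human TAAR1 / Times: 17-24 h plating, Fluo-8 75 min 37 °C, 30 min RT / Technique: calcium-sensitive Fluo-8 signal, excitation 470-495, emission 515-575 nm / Measure: % activation relative to PEA EC100 response / Benchmarks: DMSO and PEA EC100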
nonsel antag count = nonselective antagonist in TAAR1 antagonist counter-screen; counterscreen cell line, calcium fluorescence, antagonist mode; actives 77% (n = 2,400); inhibition, % at 3 µM; AID 651780; shares compounds with TAAR1 antagonist; in the data active = inhibition above about 22%;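 also: CHO-Ga16 host cells stimulated with ATP at an EC80 level; 0% = agonist EC80 plus vehicle and 100% = vehicle without agonist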
TAAR1 antag conf = human TAAR1 antagonism, confirmed | TAAR1-expressing cells, fluorescence antagonist read-out | actives 40% (n = 2,400) | AID 651785 | shares compounds with TAAR1 antagonist | inhibition, % at 3 µM; in the data active = inhibition above about 49%;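 also: CHO-Ga16 host cells challenged with agonist PEA near its EC80; 0% = agonist at EC80 plus vehicle and 100% = vehicle with no agonist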
Ga16 nonsel ag = nonselective Ga16 agonism, counter-screen; actives 18% (n = 2,400); AID 651953; activation, % at 3 µM; shares compounds with TAAR1 antagonist; Ga16-expressing cells, calcium fluorescence, agonist counterscreen; in the data active = activation above about 12%;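 also: 0% = vehicle wells and 100% = saturating stimulus response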
TAAR1 ag count = TAAR1 agonism, antagonist counter-screen. hTAAR1 cell line, fluorescence activation, agonist mode. actives 2% (n = 2,400). activation, % at 3 µM. shares compounds with TAAR1 antagonist; in the data active = activation above about 37%;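 also: CHO cells stably expressing TAAR1 with calcium dye readout; 0% = DMSO vehicle and 100% = full agonist response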
Active calls of the source: *; · = no result shown. Compounds with a hit are over-represented: about 4% of the library has one in this group of screens.

SMILES | TAAR1 antagonist | OX1R antag-1 | CHO parental Ca | OX1R antag-2 | TAAR1 ag | nonsel antag count | TAAR1 antag conf | Ga16 nonsel ag | TAAR1 ag count
C=C1C(C)C2C(Cc3ccccc3)NC(=O)C23OC(=O)/C=C/C(O)CCCC(C)C/C=C/C3C1O (stereo not drawn) | 69.8* | · | · | · | 17.6 | 20.8 | 50.1* | 13.2* | 15.5
COC(=O)C1=C(c2ccc(F)cc2OCc2ccccc2)C[C@@H]2CC[C@H]1N2C(=O)NCCOc1ccc(OC)cc1 | 59.1* | 6.4 | -7.8 | 14.5 | 4.8 | 18.2 | 26.1 | 2.4 | 2.1
NNP(=O)(CC(=O)c1ccccc1)c1ccccc1 (stereo not drawn) | -9.3 | -0.9 | -38.2 | -26.5 | 1.9 | · | · | · | ·
Cc1ccc(NP(=O)(Oc2ccccc2F)Oc2ccccc2F)cc1C | 12.6 | 13.8 | -5.0 | -25.6 | 12.9 | · | · | · | ·
CCOC(=O)CC(SP1(=S)OCC2(CCCCC2)CO1)C(=O)OCC (stereo not drawn) | 57.9* | · | · | · | 1.4 | 16.7 | 28.7 | 3.8 | 0.6
COC(=O)C1=C(c2ccc(F)cc2OCc2ccccc2)C[C@@H]2CC[C@H]1N2C(=O)NCc1ccc(OC)cc1 | 61.8* | 10.4 | -17.7 | 5.6 | 12.8 | 21.2 | 44.6 | 4.0 | 4.2
CCc1cc(OC)c(CCN)cc1OC | 8.8 | · | · | · | 23.2 | · | · | · | ·
COC(COC(N)=O)C1=C(N2CC2)C(=O)C(C)=C(N2CC2)C1=O (stereo not drawn) | -12.7 | · | · | · | 2.2 | · | · | · | ·
COc1cc(/C=C/[N+](=O)[O-])ccc1O | 5.7 | 41.8 | -3.3 | -19.3 | 14.2 | · | · | · | ·
COC(=O)C1=C(c2ccc(F)cc2OCc2ccccc2)C[C@@H]2CC[C@H]1N2C(=O)NCc1cccc(OC)c1 | 74.3* | 14.7 | -29.5 | 18.6 | 11.2 | 28.8* | 42.1 | 3.5 | 1.1
Cc1ccc2nc(-c3ccc(CN4CCC(n5nnc6ccccc65)CC4)cc3)c(-c3ccccc3)nc2c1 | 74.8* | · | · | · | 0.7 | 27.1* | 37.7 | 2.5 | -0.2
O=P(Nc1cccc(F)c1)(Oc1ccccc1F)Oc1ccccc1F | 89.7* | 6.0 | -12.9 | -23.3 | 2.9 | 28.6* | 66.8* | 11.3 | 9.3
Cc1ccc2nc(-c3ccc(CN4CCC(n5c(=O)[nH]c6ccccc65)CC4)cc3)c(-c3ccccc3)nc2c1 | 42.3 | · | · | · | 0.0 | · | · | · | ·
CC1=NNC(=O)C1Br (stereo not drawn) | 3.8 | · | · | · | 1.7 | · | · | · | ·
O=C1NC(=O)C(Cc2ccccc2)(Cc2ccccc2)C(=O)N1Cc1ccccc1 | 59.9* | · | · | · | -0.3 | 12.6 | 34.5 | 0.7 | 3.6
COC(=O)C1=C(c2ccc(F)cc2OCc2ccccc2)C[C@@H]2CC[C@H]1N2C(=O)NCCOc1ccccc1 | 69.4* | 20.2 | -2.9 | 43.4 | 11.1 | 20.8 | 41.4 | 13.1* | 13.1
CC(C)[C@H]1C(=O)N2CCC[C@H]2[C@]2(O)O[C@](NC(=O)[C@@H]3C=C4c5cccc6[nH]cc(c56)C[C@H]4N(C)C3)(C(C)C)C(=O)N12 | · | 25.4 | -7.6 | -13.9 | · | · | · | · | ·
O=C1CC[C@@]2(O)[C@H]3Cc4ccc(O)c5c4[C@@]2(CCN3CC2CC2)C1O5 (stereo partly drawn) | -10.0 | · | · | · | 0.1 | · | · | · | ·
CCC(C)N1C(=O)NC(=O)C2(Cc3c(ccc4ccccc34)N(C)C2)C1=O (stereo not drawn) | 56.0* | 71.7 | -34.8 | -23.5 | 23.1 | 32.9* | 51.7* | 8.8 | 7.9
O=[N+]([O-])c1cc(F)c(N2CCCCCC2)cc1N1CCNCC1 | -6.3 | 14.8 | -17.4 | -23.9 | 6.1 | · | · | · | ·
COc1ccc2nc(-c3ccc(CN4CCC(n5nnc6ccccc65)CC4)cc3)c(-c3ccccc3)nc2c1 | 50.5* | · | · | · | 0.8 | 18.0 | 29.4 | 2.9 | 7.9
Cc1cccc(C)c1-n1nnnc1C(CCc1ccccc1)N1CCC(n2c(=O)[nH]c3ccccc32)CC1 (stereo not drawn) | 16.5 | · | · | · | 4.0 | · | · | · | ·
COc1cccc(NP(=O)(Oc2ccc(Cl)cc2)Oc2ccc(Cl)cc2)c1 | 58.8* | 7.1 | -16.0 | -10.6 | 5.9 | 14.0 | 47.5 | 6.5 | 11.4

Screens: PubChem BioAssay, The Scripps Research Institute Molecular Screening Center
